Measured values: ChEMBL document CHEMBL1932986, “Synthesis and in vitro antimycobacterial activity of compounds derived from (R)- and (S)-2-amino-1-butanol - The crucial role of the configuration” (Eur J Med Chem, 2012)
Values after ≈ are worked out from the molar mass of the structure shown. Active and inactive are the calls of the source. The calls are words filed in the database; no cut-off is given here.

Legend:
[1] = test system: Mycobacterium tuberculosis; assay: Antimycobacterial activity against Mycobacterium tuberculosis H37Rv after 45 days; type: functional
Method in brief: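 Canetti proportion method. Compound in DMSO is added to Löwenstein–Jensen egg medium before coagulation (30 min, 85 °C), tested at three levels plus a lower one where needed. Tubes are inoculated with H37Rv at 10⁵ cells/ml and incubated 45 days at 37 °C. Colony counts versus drug-free control give percentage inhibition.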

[2] = test system: Mycobacterium tuberculosis; assay: Ratio of ethambutol dihydrochloride MIC to compound MIC for Mycobacterium tuberculosis H37Rv; type: functional
Bacillus mycoides = assay: Antibacterial activity against Bacillus mycoides DSMZ 274 at 50 mg/ml after 24 hrs by agar diffusion test; type: functional; conditions: for zone of inhibition at 50000 µg/mL: DSMZ 274, 24 h, read-out: DIZ
Method in brief: (§1)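 Agar diffusion: wells in agar filled with […] DMSO solution of compound at various concentrations; diameter of clear zone around application point measured. Bacteria grown 24 h at 37 °C on nutrient agar. Compounds first screened at 50 mg/ml; those active then tested at lower concentrations. Bracketed value = lowest concentration (mg/ml) giving zone >11 mm, reported only if activity retained at ≤1.25 mg/ml.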

Micrococcus luteus [3] = assay: Antibacterial activity against Sarcina lutea ATCC 9341 at 50 mg/ml after 24 hrs by agar diffusion test; type: functional; conditions: for zone of inhibition at 50000 µg/mL: ATCC 9341, 24 h, read-out: DIZ
Method in brief: (§2)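 Agar diffusion: bacteria grown 24 h at 37 °C on nutrient agar. Wells in the agar are filled with […] of compound solution in DMSO at various concentrations. The diameter of the clear zone around the application point is measured. Bracketed values give the lowest concentration (mg/ml) that produces a zone >11 mm. A first screen is run at 50 mg/ml.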

HEK-293T = assay: Cytotoxicity against human HEK293T cells after 72 hrs by MTT assay; type: cell-based
Method in brief: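 293T cells in RPMI-1640 with 10% heat-inactivated FCS and 2 mM L-glutamine, 37 °C, 5% CO2. Cells seeded at 3.5 × 10⁵ cells/ml, grown 24 h, then exposed 72 h to DMSO-diluted compounds (final solvent ≤0.5%), ≥8 wells per concentration. MTT added 4 h, formazan dissolved in 5% HCOOH/2-propanol, absorbance read at 580 nm. IC50 obtained by sigmoidal nonlinear regression against untreated control.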

Bacillus cereus = assay: Antibacterial activity against Bacillus cereus ATCC 11778 at 50 mg/ml after 24 hrs by agar diffusion test; type: functional; conditions: for zone of inhibition at 50000 µg/mL: ATCC 11778, 24 h, read-out: DIZ; method in brief: as §1
[4] = Selectivity index, ratio of IC50 for human HEK293T cells to MIC for Mycobacterium tuberculosis H37Rv; type: functional, HEK-293T
Bacillus subtilis = assay: Antibacterial activity against Bacillus subtilis ATCC 6633 at 50 mg/ml after 24 hrs by agar diffusion test; type: functional; conditions: for zone of inhibition at 50000 µg/mL: ATCC 6633, 24 h, read-out: DIZ; method in brief: as §1
Acinetobacter johnsonii = assay: Antibacterial activity against Acinetobacter johnsonii ATCC 17909 at 50 mg/ml after 24 hrs by agar diffusion test; type: functional; conditions: for zone of inhibition at 50000 µg/mL: ATCC 17909, 24 h, read-out: DIZ; method in brief: as §1
Priestia megaterium = assay: Antibacterial activity against Bacillus megaterium NRRL 1353895 at 50 mg/ml after 24 hrs by agar diffusion test; type: functional; conditions: for zone of inhibition at 50000 µg/mL: NRRL 1353895, 24 h, read-out: DIZ; method in brief: as §1
Saccharomyces cerevisiae = assay: Antifungal activity against Saccharomyces cerevisiae ATCC 9763 at 50 mg/ml after 72 hrs by agar diffusion test; type: functional; conditions: for zone of inhibition at 50000 µg/mL: ATCC 9763, 72 h, read-out: DIZ
Method in brief: (§3)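 Agar diffusion: yeasts grown on yeast peptone dextrose agar and fungi on potato dextrose agar. Wells are filled with […] of compound solution in DMSO at various concentrations, and the clear-zone diameter is measured. Bracketed values give the lowest concentration (mg/ml) that produces a zone >11 mm. A first screen is run at 50 mg/ml.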

Penicillium chrysogenum = assay: Antifungal activity against Penicillium chrysogenum CECT 2802 at 50 mg/ml after 72 hrs by agar diffusion test; type: functional; conditions: for zone of inhibition at 50000 µg/mL: CECT 2802, 72 h, read-out: DIZ; method in brief: as §3
Staphylococcus aureus = assay: Antibacterial activity against Staphylococcus aureus NRRL B 313 at 50 mg/ml after 24 hrs by agar diffusion test; type: functional; conditions: for zone of inhibition at 50000 µg/mL: NRRL B 313, 24 h, read-out: DIZ; method in brief: as §2
[5] = Solubility of the compound in deionized water; type: physicochemical
Bacillus = assay: Antibacterial activity against Bacillus idosus B 241 at 50 mg/ml after 24 hrs by agar diffusion test; type: functional; conditions: for zone of inhibition at 50000 µg/mL: B 241, 24 h, read-out: DIZ; method in brief: as §1
Escherichia coli = assay: Antibacterial activity against Escherichia coli ATCC 8739 at 50 mg/ml after 24 hrs by agar diffusion test; type: functional; conditions: for zone of inhibition at 50000 µg/mL: ATCC 8739, 24 h, read-out: DIZ; method in brief: as §1
Candida tropicalis = assay: Antifungal activity against Candida tropicalis ATCC 20336 at 50 mg/ml after 72 hrs by agar diffusion test; type: functional; conditions: for zone of inhibition at 50000 µg/mL: ATCC 20336, 72 h, read-out: DIZ; method in brief: as §3
Micrococcus luteus [6] = assay: Antibacterial activity against Micrococcus luteus ATCC 9631 at 50 mg/ml after 24 hrs by agar diffusion test; type: functional; conditions: for zone of inhibition at 50000 µg/mL: ATCC 9631, 24 h, read-out: DIZ; method in brief: as §1

SMILES: CC[C@@H](CO)N1Cc2ccccc2C1=O
- MIC [1]: > 31.2 µM
- Ratio [2]: 2

SMILES: CC[C@H](CO)Nc1ccc2c3c(cccc13)C(=O)N([C@H](CC)CO)C2=O
- diameter of the inhibition zone (DIZ) (Bacillus mycoides): inactive
- diameter of the inhibition zone (DIZ) (Micrococcus luteus [3]): inactive
- IC50 (HEK-293T): 47 µM
- MIC [1]: 14 µM (≈ 5 µg/mL)
- diameter of the inhibition zone (DIZ) (Bacillus cereus): inactive
- Selectivity Index [4]: 3.4
- diameter of the inhibition zone (DIZ) (Bacillus subtilis): inactive
- diameter of the inhibition zone (DIZ) (Acinetobacter johnsonii): inactive
- diameter of the inhibition zone (DIZ) (Priestia megaterium): inactive
- diameter of the inhibition zone (DIZ) (Saccharomyces cerevisiae): inactive
- diameter of the inhibition zone (DIZ) (Penicillium chrysogenum): inactive
- diameter of the inhibition zone (DIZ) (Staphylococcus aureus): inactive
- solubility [5]: < 1000 µg/mL
- diameter of the inhibition zone (DIZ) (Bacillus): inactive

SMILES: CC[C@@H](CO)NCCN[C@@H](CC)CO.Cl.Cl [ETHAMBUTOL HYDROCHLORIDE]
- MIC [1]: 7.22 µM
- solubility [5]: 100000 µg/mL

SMILES: CC(C)=CCC/C(C)=C/CNCCNC1C2CC3CC(C2)CC1C3 (configuration not stated) [SQ109]
- Ratio [2]: 35

SMILES: CC[C@H](CO)N1Cc2ccccc2C1
- zone of inhibition at 50000 µg/mL (Bacillus mycoides): 23 mm
- zone of inhibition at 50000 µg/mL (Escherichia coli): 25 mm
- zone of inhibition at 50000 µg/mL (Candida tropicalis): 21 mm
- IC50 (HEK-293T): 122 µM
- MIC [1]: 10.5 µM (≈ 2 µg/mL)
- zone of inhibition at 50000 µg/mL (Bacillus cereus): 25 mm
- Selectivity Index [4]: 11.7
- zone of inhibition at 50000 µg/mL (Bacillus subtilis): 11 mm
- zone of inhibition at 50000 µg/mL (Saccharomyces cerevisiae): 16 mm
- zone of inhibition at 50000 µg/mL (Penicillium chrysogenum): 10 mm
- zone of inhibition at 50000 µg/mL (Staphylococcus aureus): 25 mm
- solubility [5]: < 1000 µg/mL
- zone of inhibition at 50000 µg/mL (Bacillus): 20 mm

SMILES: CC[C@@H](CO)NC(=O)/C=C/c1ccccc1
- MIC [1]: > 22.8 µM
- Ratio [2]: 2

SMILES: CC[C@H](COC(C)=O)NC(c1ccccc1)(c1ccccc1)c1ccccc1
- diameter of the inhibition zone (DIZ) (Bacillus mycoides): inactive
- diameter of the inhibition zone (DIZ) (Escherichia coli): inactive
- diameter of the inhibition zone (DIZ) (Candida tropicalis): inactive
- diameter of the inhibition zone (DIZ) (Micrococcus luteus [6]): inactive
- diameter of the inhibition zone (DIZ) (Micrococcus luteus [3]): inactive
- IC50 (HEK-293T): 114 µM
- MIC [1]: 13.4 µM (≈ 5 µg/mL)
- diameter of the inhibition zone (DIZ) (Bacillus cereus): inactive
- Selectivity Index [4]: 8.5
- zone of inhibition at 50000 µg/mL (Bacillus subtilis): 13 mm
- diameter of the inhibition zone (DIZ) (Acinetobacter johnsonii): inactive
- diameter of the inhibition zone (DIZ) (Priestia megaterium): inactive
- diameter of the inhibition zone (DIZ) (Saccharomyces cerevisiae): inactive
- diameter of the inhibition zone (DIZ) (Penicillium chrysogenum): inactive
- diameter of the inhibition zone (DIZ) (Staphylococcus aureus): inactive
- solubility [5]: < 1000 µg/mL
- diameter of the inhibition zone (DIZ) (Bacillus): inactive

SMILES: CCNC(=O)N[C@@H](CC)CO
- MIC [1]: > 24.4 µM
- Ratio [2]: 2

SMILES: CC[C@@H](CO)NP(=O)(c1ccccc1)c1ccccc1
- MIC [1]: > 17.3 µM
- Ratio [2]: 2

SMILES: CC[C@@H](CO)NC(=O)c1ccccc1O
- MIC [1]: > 23.9 µM
- Ratio [2]: 2

SMILES: CC[C@@H](CO)NC(=O)c1ccccc1C(=O)N[C@@H](CC)CO
- MIC [1]: > 16.2 µM
- Ratio [2]: 2

SMILES: CC[C@H](CO)Nc1cccc(Br)n1
- zone of inhibition at 50000 µg/mL (Bacillus mycoides): 13 mm
- zone of inhibition at 50000 µg/mL (Escherichia coli): 17 mm
- zone of inhibition at 50000 µg/mL (Candida tropicalis): 25 mm
- zone of inhibition at 50000 µg/mL (Micrococcus luteus [6]): 18 mm
- zone of inhibition at 50000 µg/mL (Micrococcus luteus [3]): 17 mm
- MIC [1]: 20.4 µM (≈ 5 µg/mL)
- zone of inhibition at 50000 µg/mL (Bacillus cereus): 19 mm
- zone of inhibition at 50000 µg/mL (Bacillus subtilis): 13 mm
- zone of inhibition at 50000 µg/mL (Acinetobacter johnsonii): 14 mm
- zone of inhibition at 50000 µg/mL (Priestia megaterium): 15 mm
- zone of inhibition at 50000 µg/mL (Saccharomyces cerevisiae): 10 mm
- zone of inhibition at 50000 µg/mL (Penicillium chrysogenum): 17 mm
- zone of inhibition at 50000 µg/mL (Staphylococcus aureus): 14 mm
- zone of inhibition at 50000 µg/mL (Bacillus): 17 mm

SMILES: CC[C@H](CO)NCc1ccc(CN[C@H](CC)CO)cc1
- diameter of the inhibition zone (DIZ) (Bacillus mycoides): inactive
- diameter of the inhibition zone (DIZ) (Escherichia coli): inactive
- diameter of the inhibition zone (DIZ) (Candida tropicalis): inactive
- diameter of the inhibition zone (DIZ) (Micrococcus luteus [6]): inactive
- diameter of the inhibition zone (DIZ) (Micrococcus luteus [3]): inactive
- MIC [1]: 17.8 µM (≈ 5 µg/mL)
- diameter of the inhibition zone (DIZ) (Bacillus cereus): inactive
- zone of inhibition at 50000 µg/mL (Bacillus subtilis): 10 mm
- diameter of the inhibition zone (DIZ) (Acinetobacter johnsonii): inactive
- diameter of the inhibition zone (DIZ) (Priestia megaterium): inactive
- diameter of the inhibition zone (DIZ) (Saccharomyces cerevisiae): inactive
- diameter of the inhibition zone (DIZ) (Penicillium chrysogenum): inactive
- diameter of the inhibition zone (DIZ) (Staphylococcus aureus): inactive
- diameter of the inhibition zone (DIZ) (Bacillus): inactive

SMILES: CC[C@H](CO)NCc1ccccc1O
- zone of inhibition at 50000 µg/mL (Bacillus mycoides): 14 mm
- diameter of the inhibition zone (DIZ) (Escherichia coli): inactive
- diameter of the inhibition zone (DIZ) (Candida tropicalis): inactive
- zone of inhibition at 50000 µg/mL (Micrococcus luteus [6]): 11 mm
- zone of inhibition at 50000 µg/mL (Micrococcus luteus [3]): 12 mm
- MIC [1]: 25.6 µM (≈ 5 µg/mL)
- zone of inhibition at 50000 µg/mL (Bacillus cereus): 14 mm
- zone of inhibition at 50000 µg/mL (Bacillus subtilis): 17 mm
- zone of inhibition at 50000 µg/mL (Acinetobacter johnsonii): 13 mm
- zone of inhibition at 50000 µg/mL (Priestia megaterium): 12 mm
- diameter of the inhibition zone (DIZ) (Saccharomyces cerevisiae): inactive
- zone of inhibition at 50000 µg/mL (Penicillium chrysogenum): 12 mm
- zone of inhibition at 50000 µg/mL (Staphylococcus aureus): 12 mm
- zone of inhibition at 50000 µg/mL (Bacillus): 11 mm

SMILES: CC[C@H](CO)NC(=O)/C=C/c1ccccc1
- zone of inhibition at 50000 µg/mL (Bacillus mycoides): 12 mm
- diameter of the inhibition zone (DIZ) (Escherichia coli): inactive
- zone of inhibition at 50000 µg/mL (Candida tropicalis): 11 mm
- diameter of the inhibition zone (DIZ) (Micrococcus luteus [6]): inactive
- zone of inhibition at 50000 µg/mL (Micrococcus luteus [3]): 15 mm
- IC50 (HEK-293T): 211 µM
- MIC [1]: 9.12 µM (≈ 2 µg/mL)
- zone of inhibition at 50000 µg/mL (Bacillus cereus): 12 mm
- Selectivity Index [4]: 23.1
- diameter of the inhibition zone (DIZ) (Bacillus subtilis): inactive
- diameter of the inhibition zone (DIZ) (Acinetobacter johnsonii): inactive
- zone of inhibition at 50000 µg/mL (Priestia megaterium): 12 mm
- zone of inhibition at 50000 µg/mL (Saccharomyces cerevisiae): 13 mm
- zone of inhibition at 50000 µg/mL (Staphylococcus aureus): 12 mm
- solubility [5]: < 1000 µg/mL
- diameter of the inhibition zone (DIZ) (Bacillus): inactive
